Assay results taken from ChEMBL document CHEMBL2396641, “Synthesis, antioxidant, and antimicrobial evaluation of some 2-arylbenzimidazole derivatives” (Bioorg Med Chem Lett, 2013).
Converted amounts (≈) assume the structure as drawn. The source made the active and inactive calls. No cut-off for these calls is given here.

What was measured:
[1] = Antioxidant activity assessed as ferric ion reducing ability after 20 mins by spectrophotometric analysis; assay type: functional
[2] = test system: Staphylococcus aureus; test: Antibacterial activity against Staphylococcus aureus after 24 hrs by agar dilution method; assay type: functional
[3] = Antioxidant activity assessed as hydroxyl radical scavenging activity after 1 hr by spectrophotometric analysis; assay type: functional
[4] = test system: Pseudomonas aeruginosa; test: Antibacterial activity against Pseudomonas aeruginosa after 24 hrs by agar dilution method; assay type: functional
[5] = test system: A549; test: Antioxidant activity in human A549 cells assessed as protection against H2O2-induced cell death at 50 to 100 uM preincubated for 1 hr prior to H2O2-challenge measured after 24 hrs by SRB assay; assay type: functional, cell-based
[6] = test system: Bacillus cereus; test: Antibacterial activity against Bacillus cereus after 24 hrs by agar dilution method; assay type: functional
[7] = test system: A549; test: Antioxidant activity in human A549 cells assessed as decrease in AAPH-induced oxidative stress after 2 hrs by DCFH-DA staining-based fluorescent microscopic analysis; assay type: functional, cell-based
Method in brief: (§1)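 A549 cells pretreated with AAPH 1 h to induce ROS stress, then compound added; intracellular ROS (hydrogen peroxides, hydroxyl radicals) quantified with DCFH-DA, by fluorescence imaging (×200) or flow cytometry; one representative of three independent experiments.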

[8] = test system: A549; test: Antioxidant activity in human A549 cells assessed as inhibition of AAPH-induced oxidative stress at 100 uM after 2 hrs by flow cytometric analysis relative to control; assay type: functional; details: A549, 2 h; method in brief: as §1
[9] = test system: Escherichia coli; test: Antibacterial activity against Escherichia coli after 24 hrs by agar dilution method; assay type: functional
[10] = test system: Staphylococcus epidermidis; test: Antibacterial activity against Staphylococcus albus after 24 hrs by agar dilution method; assay type: functional
[11] = test system: Radical scavenging activity; test: Antioxidant activity assessed as DPPH radical scavenging activity after 30 mins by spectrophotometric analysis; assay type: functional
Method in brief: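 DPPH radical bleaching followed as loss of absorbance at 517 nm; IC50 derived; mean ± SD, n = 3.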

[12] = Antioxidant activity assessed as superoxide radical anion scavenging activity by spectrophotometric analysis; assay type: functional
[13] = test system: A549; test: Antioxidant activity in human A549 cells assessed as inhibition of AAPH-induced oxidative stress at 50 uM after 2 hrs by flow cytometric analysis relative to control; assay type: functional; details: A549, 2 h; method in brief: as §1
[14] = test system: NIH3T3; test: Cytotoxicity against mouse NIH/3T3 cells after 48 hrs by SRB assay; assay type: cell-based; details: NIH3T3, 48 h

MIC [2]: > 200 µM
EC50 [3]: 46 µM
MIC [4]: > 200 µM
MIC [6]: > 200 µM
MIC [9]: 12.5 µM (≈ 3.2 µg/mL)
MIC [10]: > 200 µM
EC50 [11]: 27 µM
EC50 [12]: > 200 µM
Compound: COc1cc(O)ccc1-c1nc2cc(O)ccc2[nH]1
Activity [1]: Dose-dependent effect
Activity [5]: Active
Activity [7]: Active
inhibition at 100 µM [8]: 70.4%
MBC [9]: 25 µM (≈ 6.41 µg/mL)
inhibition at 50 µM [13]: 25.3%
IC50 [14]: > 200 µM
